Legend:
Liver microsomes [1] = assay: Intrinsic clearance in rat liver microsomes; type: ADME, Microsome
[2] = Half life in rat at 10 umol/kg, po; type: ADME, organism-based; conditions: in vivo
How it was run: (§1)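 Fasted male Sprague-Dawley rats dosed per orally at 10 µmol/kg. Three animals per administration per compound; plasma exposure and PK parameters derived.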

Liver microsomes [3] = assay: Intrinsic clearance in human liver microsomes; type: ADME, Microsome
[4] = Half life in rat at 3 umol/kg, iv; type: ADME, organism-based; conditions: in vivo
How it was run: (§2)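 Fasted male Sprague-Dawley rats given a single intravenous dose of 3 μmol/kg. Three animals per administration per compound; plasma PK parameters derived.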

Rattus norvegicus [5] = assay: Dose normalized AUC in rat at 3 umol/kg, iv; type: ADME, organism-based; conditions: in vivo; how it was run: as §2
[6] = Tmax in rat at 10 umol/kg, po; type: ADME, organism-based; conditions: in vivo; how it was run: as §1
[7] = Volume of distribution at steady state in rat at 3 umol/kg, iv; type: ADME, organism-based; conditions: in vivo, read-out: Vdss; how it was run: as §2
Liver microsomes [8] = assay: Metabolic stability in human liver microsomes by glutathione trapping assay; type: ADME, Microsome
[9] = Clearance in rat at 3 umol/kg, iv; type: ADME, organism-based; conditions: in vivo; how it was run: as §2
[10] = Oral bioavailability in rat at 10 umol/kg; type: ADME, organism-based; conditions: in vivo; how it was run: as §1
[11] = Cmax in rat at 10 umol/kg, po; type: ADME, organism-based; design: dose 10 umol/kg, route oral; conditions: in vivo; how it was run: as §1
Rattus norvegicus [12] = assay: Dose normalised AUC in rat at 10 umol/kg, po; type: ADME, organism-based; conditions: in vivo; how it was run: as §1
[13] = Oral bioavailability in rat in presence of 1-aminobenzotriazole; conditions: in vivo

| CLH (Liver microsomes [1]) [µL/min/µg] | CLH (Liver microsomes [3]) [µL/min/µg] | Stability (Liver microsomes [8]) | Compound | further results |
| --- | --- | --- | --- | --- |
| 16 | < 10 | Stable | COc1cnc(-c2ccccc2C(F)(F)CNC(=O)c2ccc(COCC(F)(F)F)nc2)cn1 | half-life [2]: 2.8 h; half-life [4]: 1.2 h; AUC/dose (Rattus norvegicus [5]): 1.5 kg·h/L; Tmax [6]: 0.33 h; Vd [7]: 0.72 L/kg; clearance [9]: 11 mL/min/kg; bioavailability [10]: 27%; Cmax [11]: 1400 nM; AUC/dose (Rattus norvegicus [12]): 0.41 kg·h/L |
| 35 | 74 | Stable | COc1ncc(-c2c(C)ccc(F)c2CCNC(=O)c2ccc(OCC(F)(F)F)nc2)cn1 |  |
| 270 | 210 |  | O=C(NCCc1ccccc1-c1cnc(OC(F)F)cn1)c1ccc(OCCC(F)(F)F)nc1 |  |
| 17 | 45 |  | COc1ncc(-c2cccc(OC)c2CCNC(=O)c2ccc(OCCC(F)(F)F)nc2)cn1 |  |
| < 10 | 23 |  | Cc1ncc(-c2ccccc2CCNC(=O)c2ccc(OCCOCC(F)(F)F)nc2)cn1 |  |
| 45 | 44 | Stable | COc1cnc(-c2c(F)ccc(F)c2CCNC(=O)c2ccc(COCC(F)(F)F)nc2)cn1 | half-life [2]: 3 h; half-life [4]: 0.9 h; AUC/dose (Rattus norvegicus [5]): 1.3 kg·h/L; Tmax [6]: 0.67 h; Vd [7]: 0.85 L/kg; clearance [9]: 13 mL/min/kg; bioavailability [10]: 5%; Cmax [11]: 160 nM; AUC/dose (Rattus norvegicus [12]): 0.06 kg·h/L |
| < 10 | < 10 | Stable | COc1ncc(-c2ccc(C)nc2CCNC(=O)c2ccc(OCCC(F)(F)F)nc2)cn1 |  |
|  |  | Stable | COc1ncc(-c2cccc3c2C[C@H](NC(=O)c2ccc(OCCC(F)(F)F)nc2)CO3)cn1 | half-life [2]: 7.6 h; half-life [4]: 6.4 h; AUC/dose (Rattus norvegicus [5]): 1.2 kg·h/L; Tmax [6]: 4.8 h; Vd [7]: 7.2 L/kg; clearance [9]: 14 mL/min/kg; bioavailability [10]: 26%; Cmax [11]: 230 nM; AUC/dose (Rattus norvegicus [12]): 0.32 kg·h/L |
| < 10 | < 10 |  | COc1ncc(-c2cccnc2C(C)CNC(=O)c2ccc(OCCC(F)(F)F)nc2)cn1 (stereo unspecified) |  |
| 190 | < 10 |  | COc1ncc(-c2cccc(OC(F)F)c2CCNC(=O)c2ccc(OCCC(F)(F)F)nc2)cn1 |  |
| 24 | < 10 | Stable | COc1cnc(-c2cccc(F)c2C(F)(F)CNC(=O)c2ccc(COCC(F)(F)F)nc2)cn1 |  |
| < 10 | 15 |  | Cc1ncc(-c2ccccc2CCNC(=O)c2ccc(CNCCC(F)(F)F)nc2)cn1 |  |
| 130 | 10 |  | O=C(NCCc1ccccc1-c1ccc(CO)nc1)c1ccc(OCCC(F)(F)F)nc1 |  |
| > 500 | 17 |  | COc1ncc(-c2ccccc2CCNC(=O)c2ccc(OCCC(F)(F)F)nc2)cn1 |  |
| < 10 | 11 | Unstable | Cc1ncc(-c2ccccc2CCNC(=O)c2ccc(C(=O)NCCCC(F)(F)F)nc2)cn1 |  |
| < 10 | < 10 | Stable | COc1ncc(-c2cccnc2CCNC(=O)c2ccc(OCCC(F)(F)F)nc2)cn1 |  |
| 230 | 100 |  | COc1ncc(-c2c(C)ccc(F)c2CCNC(=O)c2ccc(OCCC(F)(F)F)nc2)cn1 |  |

| CLH (Liver microsomes [1]) [µL/min/µg] | CLH (Liver microsomes [3]) [µL/min/µg] | Stability (Liver microsomes [8]) | Compound | further results |
| --- | --- | --- | --- | --- |
|  | 72 |  | COc1cnc(-c2ccc(Cl)cc2CCNC(=O)c2ccc(COCC(F)(F)F)nc2)cn1 |  |
| > 500 | 160 | Unstable | O=C(NCCc1ccccc1-c1cccnc1)c1ccc(OCCC(F)(F)F)nc1 |  |
| < 10 | < 10 | Unstable | Cc1ncc(-c2ccccc2CCNC(=O)c2ccc(COCC(F)(F)F)nc2)cn1 |  |
| < 10 | 21 | Stable | Cc1cnc(-c2c(F)ccc(F)c2CCNC(=O)c2ccc(COCC(F)(F)F)nc2)cn1 | half-life [2]: 2.3 h; half-life [4]: 5.9 h; AUC/dose (Rattus norvegicus [5]): 0.68 kg·h/L; Tmax [6]: 0.5 h; Vd [7]: 1.74 L/kg; clearance [9]: 24.6 mL/min/kg; bioavailability [10]: 7%; bioavailability [13]: 40%; Cmax [11]: 250 nM; AUC/dose (Rattus norvegicus [12]): 0.05 kg·h/L |
| 129 | 124 | Unstable | COc1cnc(-c2ccccc2CCNC(=O)c2ccc(OCCC(F)(F)F)nc2)cn1 |  |
| 88 | 61 | Unstable | COc1cnc(-c2c(C)ccc(F)c2CCNC(=O)c2ccc(COCC(F)(F)F)nc2)cn1 | half-life [2]: 3.6 h; half-life [4]: 0.9 h; AUC/dose (Rattus norvegicus [5]): 0.91 kg·h/L; Tmax [6]: 1.5 h; Vd [7]: 1.5 L/kg; clearance [9]: 19 mL/min/kg; bioavailability [10]: 4%; Cmax [11]: 530 nM; AUC/dose (Rattus norvegicus [12]): 0.03 kg·h/L |
| > 500 | 11 | Unstable | Cc1ncc(-c2ccccc2CCNC(=O)c2ccc(OCCC(F)(F)F)nc2)cn1 |  |
| < 10 | < 10 |  | COc1ncc(-c2cccnc2C(F)(F)CNC(=O)c2ccc(OCCC(F)(F)F)nc2)cn1 |  |
| 67 | 46 |  | COc1cnc(-c2c(OC)ccc(F)c2CCNC(=O)c2ccc(COCC(F)(F)F)nc2)cn1 |  |
| 13 | < 10 | Stable | COc1ncc(-c2ccccc2C(F)(F)CNC(=O)c2ccc(COCC(F)(F)F)nc2)cn1 | half-life [2]: 2.4 h; half-life [4]: 2 h; AUC/dose (Rattus norvegicus [5]): 0.71 kg·h/L; Tmax [6]: 0.75 h; Vd [7]: 1.4 L/kg; clearance [9]: 23 mL/min/kg; bioavailability [10]: 34%; Cmax [11]: 840 nM; AUC/dose (Rattus norvegicus [12]): 0.24 kg·h/L |
| 32 | 65 | Stable | COc1ncc(-c2cccc(C)c2CCNC(=O)c2ccc(OCCC(F)(F)F)nc2)cn1 | half-life [2]: 2.4 h; half-life [4]: 0.98 h; AUC/dose (Rattus norvegicus [5]): 0.33 kg·h/L; Tmax [6]: 0.25 h; Vd [7]: 2.4 L/kg; clearance [9]: 50 mL/min/kg; bioavailability [10]: 0.6%; Cmax [11]: 20 nM; AUC/dose (Rattus norvegicus [12]): 0.002 kg·h/L |
| 150 | 40 |  | COc1ccc(CCNC(=O)c2ccc(OCCC(F)(F)F)nc2)c(-c2cnc(OC)nc2)c1 |  |
| < 10 | < 10 |  | COc1ncc(-c2cc(C)cnc2CCNC(=O)c2ccc(COCC(F)(F)F)nc2)cn1 |  |
| < 10 | 17 | Unstable | COc1ncc(-c2cccc(Cl)c2CCNC(=O)c2ccc(OCCC(F)(F)F)nc2)cn1 |  |
| 13 | < 10 | Unstable | COc1ncc(-c2cccc(F)c2CCNC(=O)c2ccc(OCCC(F)(F)F)nc2)cn1 |  |
| 24 | < 10 | Stable | COc1ncc(-c2cccc(C#N)c2CCNC(=O)c2ccc(OCCC(F)(F)F)nc2)cn1 |  |
